Calls of active or inactive are those of the source. The calls are words filed in the database; no cut-off is given here.
Legend:
Enterococcus faecalis [1] = assay: Antibacterial activity against Enterococcus faecalis infected in Caenorhabditis elegans assessed as organism survival at 8.6 uM; format: functional, organism-based
Procedure, shortened: (§1)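 Gravid glp-4(bn2) sek-1(km4) adults were bleached for eggs, hatched at 15°C for 2 days, then grown on E. coli HB101 at 25°C for 52 h. Sterile adults were infected on E. faecalis MMH594 lawns (kanamycin 80 μg/ml) for 15 h at 15°C. Worms were sorted 15 per well into 20% BHI, 60% M9, kanamycin, nystatin and 1% DMSO, then kept 5 days at 26.3°C. Survival was scored from bright-field images, with median survival (LT50) as the read-out.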

Staphylococcus aureus [2] = assay: Antibacterial activity against wild-type Staphylococcus aureus 8325-4 after 18 hrs by two fold serial dilution method; format: functional; settings: 8325-4, 18 h
Procedure, shortened: (§2)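 Broth inoculated at 10⁵ cells/ml and serial 2-fold compound dilutions, run in triplicate. Incubated 18 h at 37°C, with growth read as absorbance at 600 nm. MIC is the lowest concentration giving complete growth inhibition.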

Staphylococcus aureus [3] = assay: Antibacterial activity against NorA-deficient Staphylococcus aureus K1758 after 18 hrs by two fold serial dilution method; format: functional; settings: K1758, 18 h; procedure, shortened: as §2
Staphylococcus aureus [4] = assay: Antibacterial activity against Staphylococcus aureus K2378 overexpressing NorA after 18 hrs by two fold serial dilution method; format: functional; settings: K2378, 18 h; procedure, shortened: as §2
Enterococcus faecalis [5] = assay: Antibacterial activity against Enterococcus faecalis infected in Caenorhabditis elegans assessed as organism survival at 20 uM; format: functional, organism-based; procedure, shortened: as §1
[6] = target: T1, Quinolone resistance protein NorA (Staphylococcus aureus) (UniProt P0A0J7); assay: Inhibition of NorA in Staphylococcus aureus K2378 overexpressing NorA assessed as ethidium bromide uptake at 3 uM by fluorescence assay in presence of INF55
T1 sequence (whole entry): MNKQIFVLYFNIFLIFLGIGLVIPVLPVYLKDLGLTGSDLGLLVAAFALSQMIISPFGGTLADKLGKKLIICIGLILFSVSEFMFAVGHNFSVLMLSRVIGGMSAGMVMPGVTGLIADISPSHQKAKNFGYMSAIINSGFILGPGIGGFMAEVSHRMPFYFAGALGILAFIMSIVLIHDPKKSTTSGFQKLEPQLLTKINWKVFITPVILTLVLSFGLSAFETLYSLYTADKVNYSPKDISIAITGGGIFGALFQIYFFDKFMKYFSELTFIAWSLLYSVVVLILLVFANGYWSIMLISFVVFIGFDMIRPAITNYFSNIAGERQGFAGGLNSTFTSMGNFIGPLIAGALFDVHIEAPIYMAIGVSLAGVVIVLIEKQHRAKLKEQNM
Procedure, shortened: (§3)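 S. aureus was grown at 37°C to OD600 1.5, washed in PBS, then energised for 1 h at 37°C in PBS with 10 mM dextrose (OD ~0.8). Cells were washed and diluted to OD ~0.3 in PBS. Hybrid or INF55 was added before ethidium bromide, all at 3 μM. Fluorescence was read at ex 530/em 600 nm, with cell-free compound background subtracted. At least triplicate.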

[7] = target: T1, Quinolone resistance protein NorA (Staphylococcus aureus); assay: Inhibition of NorA in Staphylococcus aureus 8325-4 assessed as ethidium bromide uptake at 3 uM by fluorescence assay; procedure, shortened: as §3
[8] = target: T1, Quinolone resistance protein NorA (Staphylococcus aureus); assay: Inhibition of NorA in Staphylococcus aureus K2378 overexpressing NorA assessed as ethidium bromide uptake at 3 uM by fluorescence assay; procedure, shortened: as §3
[9] = target: T1, Quinolone resistance protein NorA (Staphylococcus aureus); assay: Inhibition of NorA in Staphylococcus aureus 8325-4 assessed as increase in ethidium bromide uptake at 3 uM by fluorescence assay in presence of INF55; procedure, shortened: as §3
[10] = target: T1, Quinolone resistance protein NorA (Staphylococcus aureus); assay: Inhibition of NorA in Staphylococcus aureus K2378 overexpressing NorA assessed as increase in ethidium bromide uptake at 3 uM by fluorescence assay in presence of INF55; procedure, shortened: as §3
Staphylococcus aureus [11] = assay: Increase in ethidium bromide uptake in NorA-deficient Staphylococcus aureus K1758 at 3 uM by fluorescence assay; format: functional, organism-based; procedure, shortened: as §3
Staphylococcus aureus [12] = assay: Increase in ethidium bromide uptake in NorA-deficient Staphylococcus aureus K1758 at 3 uM by fluorescence assay in presence of INF55; format: functional, organism-based; procedure, shortened: as §3
[13] = target: T1, Quinolone resistance protein NorA (Staphylococcus aureus); assay: Inhibition of NorA in Staphylococcus aureus 8325-4 assessed as accumulation of compound at 3 uM by fluorescence assay
Procedure, shortened: (§4)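 S. aureus was grown at 37°C to OD600 1.5, washed, then energised for 1 h at 37°C in PBS with 10 mM dextrose. Cells were diluted to OD ~0.3 in PBS, and compounds (berberine ± INF55, or hybrids) were added at 3 μM each. DNA-binding fluorescence increase was followed at ex 355/em 517 nm, in arbitrary units, with background subtracted. At least three independent experiments.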

[14] = target: T1, Quinolone resistance protein NorA (Staphylococcus aureus); assay: Inhibition of NorA in Staphylococcus aureus K2378 overexpressing NorA assessed as accumulation of compound at 3 uM by fluorescence assay; procedure, shortened: as §4
[15] = target: T1, Quinolone resistance protein NorA (Staphylococcus aureus); assay: Inhibition of NorA in Staphylococcus aureus 8325-4 assessed as accumulation of Berberine at 3 uM by fluorescence assay in presence of INF55; procedure, shortened: as §4
[16] = target: T1, Quinolone resistance protein NorA (Staphylococcus aureus); assay: Inhibition of NorA in Staphylococcus aureus K2378 overexpressing NorA assessed as accumulation of Berberine at 3 uM by fluorescence assay in presence of INF55; procedure, shortened: as §4
[17] = target: T1, Quinolone resistance protein NorA (Staphylococcus aureus); assay: Inhibition of NorA in Staphylococcus aureus 8325-4 assessed as assessed as accumulation of compound at 3 uM by fluorescence assay; procedure, shortened: as §4
Staphylococcus aureus [18] = assay: Antibacterial activity against NorA-deficient Staphylococcus aureus K1758 after 18 hrs by two fold serial dilution method in presence of INF55; format: functional, organism-based
[19] = target: T1, Quinolone resistance protein NorA (Staphylococcus aureus); assay: Inhibition of NorA in Staphylococcus aureus 8325-4 assessed as decrease in Berberine MIC
[20] = target: T1, Quinolone resistance protein NorA (Staphylococcus aureus); assay: Inhibition of NorA in Staphylococcus aureus K2378 overexpressing NorA assessed as decrease in Berberine MIC
Staphylococcus aureus [21] = assay: Cellular uptake in NorA-deficient Staphylococcus aureus K1758 assessed as accumulation of compound at 3 uM by fluorescence assay; format: ADME, organism-based; settings: in vivo
Procedure, shortened: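 K1758 (ΔnorA) cells grown at 37°C to OD600 1.5, washed twice in PBS, then energized 1 h at 37°C with aeration in PBS plus 10 mM dextrose at OD ~0.8. Cells washed again and diluted to OD ~0.3 in PBS. Compound added at 3 μM. DNA-binding fluorescence read at ex 355/em 517 nm, cell-free background subtracted, arbitrary units; ≥3 independent experiments.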

Row | SMILES | MIC (Staphylococcus aureus [2]) | MIC (Staphylococcus aureus [3]) | MIC (Staphylococcus aureus [4]) | Activity (Enterococcus faecalis [5]) | inhibition [6] | inhibition [7] | inhibition [8] | inhibition [9] | inhibition [10] | Activity (Staphylococcus aureus [11]) | Activity (Staphylococcus aureus [12]) | further results
1 | CN[C@H](CC(C)C)C(=O)N[C@H]1C(=O)N[C@@H](CC(N)=O)C(=O)N[C@H]2C(=O)N[C@H]3C(=O)N[C@H](C(=O)N[C@H](C(=O)O)c4cc(O)cc(O)c4-c4cc3ccc4O)[C@H](O)c3ccc(c(Cl)c3)Oc3cc2cc(c3O[C@@H]2O[C@H](CO)[C@@H](O)[C@H](O)[C@H]2O[C@H]2C[C@](C)(N)[C@H](O)[C@H](C)O2)Oc2ccc(cc2Cl)[C@H]1O |  |  |  |  |  |  |  |  |  |  |  | Activity (Enterococcus faecalis [1]): Active
2 | COc1ccc2c(Cc3ccc(-c4cc5cc([N+](=O)[O-])ccc5[nH]4)cc3)c3[n+](cc2c1OC)CCc1cc2c(cc1-3)OCO2 | 40.2 µM | 20.1 µM | 40.2 µM | Active | inactive | Active | Active | Active | Active | Active | Active | 
3 | COc1ccc2c(Cc3ccccc3-c3cc4cc([N+](=O)[O-])ccc4[nH]3)c3[n+](cc2c1OC)CCc1cc2c(cc1-3)OCO2 | 9.4 µM | 9.4 µM | 18.8 µM |  |  |  |  |  |  |  |  | 
4 | COc1ccc2c(Cc3cccc(-c4cc5cc([N+](=O)[O-])ccc5[nH]4)c3)c3[n+](cc2c1OC)CCc1cc2c(cc1-3)OCO2 | 20.1 µM | 20.1 µM | 20.1 µM | Active | inactive | Active | Active | Active | Active | Active | Active | 
5 | COc1ccc2cc3[n+](cc2c1OC)CCc1cc2c(cc1-3)OCO2.[Cl-] [BERBERINE CHLORIDE] | 325 µM | 40 µM | > 650 µM |  |  |  |  |  |  |  |  | inhibition [13]: inactive; inhibition [14]: inactive; inhibition [15]: Active; inhibition [16]: Active; inhibition [17]: Active; Activity (Staphylococcus aureus [18]): Active; Activity [19]: Active; Activity [20]: Active; Drug uptake (Staphylococcus aureus [21]): Active

From ChEMBL document CHEMBL1629702, “Berberine-INF55 (5-nitro-2-phenylindole) hybrid antimicrobials: effects of varying the relative orientation of the berberine and INF55 components” (Antimicrob Agents Chemother, 2010)
